Results on 26 compounds are retold here after ChEMBL document CHEMBL3124827, “Design and synthesis of 2-styryl of 5-Nitroimidazole derivatives and antimicrobial activities as FabH inhibitors” (Eur J Med Chem, 2014).

Values after ≈ are worked out from the molar mass of the structure shown.

As a reminder, the IC50 is the concentration that inhibits the measured activity by half. A low value points to greater potency.

Data set [1] can be described thus: Inhibition of Escherichia coli FabH expressed in Escherichia coli BL21 (DE3) after 25 mins. The method in brief:
(§1)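 His-tagged FabH purified by Ni-NTA (IPTG 0.5 mM induction in kanamycin LB), stored at 2 mg/mL. 20 µL reaction: 20 mM Na2HPO4 pH 7.0, 0.5 mM DTT, 0.25 mM MgCl2, 2.5 µM holo-ACP, 1 nM FabH; after 1 min, 25 µM acetyl-CoA, 0.5 mM NADH, 0.5 mM NADPH added for 25 min; 3H incorporation by liquid scintillation; inhibitors from DMSO stock, final DMSO ≤2%; IC50 determined.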

For a further data set, the system named is Pseudomonas aeruginosa. Kind of data set: Antibacterial activity against Pseudomonas aeruginosa after 12 hrs by MTT assay. The data set is classed as functional, organism-based. An outline of the steps:
(§2)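 MTT broth-dilution assay; drug-containing medium added to final concentrations of 320, 160, 40, 10, 2.5 and 0.25 µg/mL, each in triplicate. After 12 h, 25 µL of 5 mg/mL MTT in PBS added; after 4 h medium discarded, formazan dissolved in 150 µL DMSO with 10 min shaking, absorbance read at 490 nm; 50% inhibitory concentration reported.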

Another data set deals with Escherichia coli. Description: Antibacterial activity against Escherichia coli after 12 hrs by MTT assay. The data set is classed as functional, organism-based. An outline of the steps:
as §2
On the technique in general: Tetrazolium dyes change colour on reduction, which living cells bring about.

Another data set concerns Bacillus thuringiensis. Description: Antibacterial activity against Bacillus thuringiensis after 12 hrs by MTT assay. The data set is classed as functional, organism-based. The method in brief: as §2
Data set [2] in a line: Inhibition of Pseudomonas aeruginosa FabH after 25 mins. The method in brief:
as §1

The test system of another data set is Bacillus subtilis. Kind of data set: Antibacterial activity against Bacillus subtilis after 12 hrs by MTT assay. Type of data set: functional, organism-based. The method in brief: as §2
Data set [3] in a line: Cytotoxicity against human macrophages up to 160 ug/ml after 24 hrs by MTT assay. Type of data set: cell-based. Conditions: macrophage. The method in brief:
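Cells grown to 90% confluency, switched to serum-free DMEM, exposed to various concentrations for 24 h; viability by MTT, read spectrophotometrically as absorbance difference 570 minus 630 nm.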

Data set [4] can be described thus: Cytotoxicity against human macrophages assessed as change in morphology at 0.25 to 160 ug/ml after 24 hrs using Giemsa staining by phase contrast microscopic analysis. Type of data set: cell-based. The settings on record: macrophage. The method in brief:
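Confluent cells (100 µL stock suspension) grown to 90% confluency, medium replaced with serum-free DMEM, then exposed 24 h to 0.25 or 160 µg/mL test compound; cell morphology compared with untreated control after Giemsa staining under phase contrast microscopy.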

For the compound `CCOC(OCC)c1ccc(/C=C/c2ncc([N+](=O)[O-])n2CCO)cc1`, the half-inhibitory concentration (IC50) in data set [1] turned out to be 4.2 µM; with Pseudomonas aeruginosa it was 70.3 µg/mL (≈ 195 µM); in the data set on Escherichia coli, 59.2 µg/mL (≈ 164 µM); with Bacillus thuringiensis, 5.9 µg/mL (≈ 16.3 µM); in data set [2], 15.9 µM; with Bacillus subtilis, 17.9 µg/mL (≈ 49.5 µM).
On to `CN(C)c1ccc(/C=C/c2ncc([N+](=O)[O-])n2CCO)cc1`, for which the half-maximal inhibitory concentration (IC50) in data set [1] came out at 10.2 µM; with Pseudomonas aeruginosa, 121 µg/mL (≈ 400 µM); in the data set with Escherichia coli, 88 µg/mL (≈ 291 µM); with Bacillus thuringiensis, 7.2 µg/mL (≈ 23.8 µM); in data set [2], 25.6 µM; in the data set on Bacillus subtilis, 17.2 µg/mL (≈ 56.9 µM).
For `O=[N+]([O-])c1cnc(/C=C/c2ccccc2)n1CCO`, the IC50 in the data set on Pseudomonas aeruginosa is 12.4 µg/mL (≈ 47.8 µM); in the data set on Escherichia coli, more than 200 µg/mL; in the data set on Bacillus thuringiensis, 49.5 µg/mL (≈ 191 µM); with Bacillus subtilis it was 49.3 µg/mL (≈ 190 µM).
`O=[N+]([O-])c1cnc(/C=C/c2cccc3ccccc23)n1CCO`: the half-inhibitory concentration (IC50) with Pseudomonas aeruginosa amounted to 13.1 µg/mL (≈ 42.4 µM); with Escherichia coli, 153 µg/mL (≈ 496 µM); in the data set with Bacillus thuringiensis, 8.6 µg/mL (≈ 27.8 µM); with Bacillus subtilis, 13.6 µg/mL (≈ 44 µM).
Consider `NC[C@H]1O[C@H](O[C@H]2[C@H](O)[C@@H](O[C@H]3O[C@H](CO)[C@@H](O)[C@H](N)[C@H]3O)[C@H](N)C[C@@H]2N)[C@H](O)[C@@H](O)[C@@H]1O` [KANAMYCIN], for which the IC50 in data set [1] worked out at 3.1 µM; in data set [2] it was 6.7 µM.
On to `O=[N+]([O-])c1ccc(/C=C/c2ncc([N+](=O)[O-])n2CCO)cc1`, for which the half-maximal inhibitory concentration (IC50) was 2.1 µM in data set [1]; 15.5 µg/mL (≈ 50.9 µM) with Pseudomonas aeruginosa; 36.4 µg/mL (≈ 120 µM) in the data set on Escherichia coli; 13.9 µg/mL (≈ 45.7 µM) in the data set with Bacillus thuringiensis; 12.4 µM in data set [2]; 9 µg/mL (≈ 29.6 µM) with Bacillus subtilis. In addition, the Activity result in data set [3] and in data set [4] was “Non-toxic” each time.
With `O=[N+]([O-])c1cnc(/C=C/c2ccccc2F)n1CCO`, the half-maximal inhibitory concentration (IC50) is 4.4 µM in data set [1]; 6.8 µg/mL (≈ 24.5 µM) in the data set with Pseudomonas aeruginosa; more than 200 µg/mL with Escherichia coli; 29.9 µg/mL (≈ 108 µM) in the data set with Bacillus thuringiensis; 19.2 µM in data set [2]; 61.5 µg/mL (≈ 222 µM) in the data set on Bacillus subtilis.
`O=[N+]([O-])c1cnc(/C=C/c2cccc(Br)c2)n1CCO`: the 50% inhibitory concentration (IC50) in the data set on Pseudomonas aeruginosa came out at 43.6 µg/mL (≈ 129 µM); in the data set with Escherichia coli it was 116 µg/mL (≈ 342 µM); with Bacillus thuringiensis, 23.4 µg/mL (≈ 69.2 µM); with Bacillus subtilis, 24.4 µg/mL (≈ 72.2 µM).
The matching figures for `O=[N+]([O-])c1cccc(/C=C/c2ncc([N+](=O)[O-])n2CCO)c1`: 74.6 µg/mL (≈ 245 µM), more than 200 µg/mL, 7 µg/mL (≈ 23 µM) and 53.1 µg/mL (≈ 175 µM).
The corresponding values for `COc1ccc(/C=C/c2ncc([N+](=O)[O-])n2CCO)cc1` are 30.2 µg/mL (≈ 104 µM), 89.1 µg/mL (≈ 308 µM), 67.4 µg/mL (≈ 233 µM) and 146 µg/mL (≈ 506 µM).
For the compound `O=[N+]([O-])c1cnc(/C=C/c2c(F)cccc2Cl)n1CCO`, the 50% inhibitory concentration (IC50) in the data set on Pseudomonas aeruginosa was determined as 38.1 µg/mL (≈ 122 µM); with Escherichia coli, 82.1 µg/mL (≈ 263 µM); with Bacillus thuringiensis, 25.3 µg/mL (≈ 81.2 µM); in the data set with Bacillus subtilis, 19.6 µg/mL (≈ 62.9 µM).
The corresponding values for `CC(C)(S)[C@@H](N)C(=O)O` [PENICILLAMINE] are 5.8 µg/mL (≈ 38.9 µM), 42.3 µg/mL (≈ 283 µM), 6.3 µg/mL (≈ 42.2 µM) and 6.3 µg/mL (≈ 42.2 µM).
Turning to `O=[N+]([O-])c1cnc(/C=C/c2cccc(F)c2)n1CCO`, the half-maximal inhibitory concentration (IC50) in the data set on Pseudomonas aeruginosa was found to be 16.8 µg/mL (≈ 60.6 µM); in the data set on Escherichia coli, 114 µg/mL (≈ 412 µM); in the data set on Bacillus thuringiensis, 55.1 µg/mL (≈ 199 µM); in the data set on Bacillus subtilis, 36.6 µg/mL (≈ 132 µM).
The matching figures for `O=[N+]([O-])c1cnc(/C=C/c2ccc(Cl)cc2Cl)n1CCO`: 39.3 µg/mL (≈ 120 µM), more than 200 µg/mL, 36.7 µg/mL (≈ 112 µM) and 57.1 µg/mL (≈ 174 µM).
The matching figures for `Cc1ccc(/C=C/c2ncc([N+](=O)[O-])n2CCO)cc1`: 2.9 µg/mL (≈ 10.6 µM), 145 µg/mL (≈ 530 µM), 28.6 µg/mL (≈ 105 µM) and 42.6 µg/mL (≈ 156 µM).
Take `O=[N+]([O-])c1cnc(/C=C/c2ccc(F)cc2)n1CCO`: the IC50 in data set [1] amounted to 16.5 µM; in the data set with Pseudomonas aeruginosa, 1.7 µg/mL (≈ 6.13 µM); in the data set with Escherichia coli it was 57.2 µg/mL (≈ 206 µM); with Bacillus thuringiensis, 12.5 µg/mL (≈ 45.1 µM); in data set [2] it was 22.5 µM; in the data set with Bacillus subtilis, 8.8 µg/mL (≈ 31.7 µM).
As to `O=[N+]([O-])c1cnc(/C=C/c2cccc(Cl)c2)n1CCO`, the IC50 in the data set on Pseudomonas aeruginosa turned out to be 14.7 µg/mL (≈ 50 µM); in the data set on Escherichia coli, 119 µg/mL (≈ 406 µM); with Bacillus thuringiensis it was 25.7 µg/mL (≈ 87.5 µM); in the data set with Bacillus subtilis it was 40.7 µg/mL (≈ 139 µM).
Take `O=[N+]([O-])c1cnc(/C=C/c2ccc3ccccc3c2)n1CCO`: the concentration for half-maximal inhibition (IC50) in data set [1] is 11 µM; with Pseudomonas aeruginosa it was 19.8 µg/mL (≈ 64 µM); with Escherichia coli it was more than 200 µg/mL; in the data set on Bacillus thuringiensis, 11.9 µg/mL (≈ 38.5 µM); in data set [2], 10.2 µM; with Bacillus subtilis, 3.6 µg/mL (≈ 11.6 µM).
For `O=[N+]([O-])c1cnc(/C=C/c2ccccc2Cl)n1CCO`, the IC50 turned out to be 6.5 µM in data set [1]; 17.8 µg/mL (≈ 60.6 µM) with Pseudomonas aeruginosa; 175 µg/mL (≈ 595 µM) in the data set on Escherichia coli; 37.8 µg/mL (≈ 129 µM) in the data set on Bacillus thuringiensis; 29.2 µM in data set [2]; 2.9 µg/mL (≈ 9.87 µM) in the data set with Bacillus subtilis.
For `O=[N+]([O-])c1cnc(/C=C/c2ccc(Cl)cc2)n1CCO`, the IC50 in the data set with Pseudomonas aeruginosa was 48.3 µg/mL (≈ 164 µM); with Escherichia coli, more than 200 µg/mL; with Bacillus thuringiensis, 32.1 µg/mL (≈ 109 µM); in the data set on Bacillus subtilis it was 32.8 µg/mL (≈ 112 µM).
The matching figures for `COc1ccccc1/C=C/c1ncc([N+](=O)[O-])n1CCO`: 20.4 µg/mL (≈ 70.5 µM), 188 µg/mL (≈ 649 µM), 37.3 µg/mL (≈ 129 µM) and 19.8 µg/mL (≈ 68.4 µM).
The corresponding values for `O=[N+]([O-])c1cnc(/C=C/c2ccccc2Br)n1CCO` are 7.6 µg/mL (≈ 22.5 µM), more than 200 µg/mL, 9.3 µg/mL (≈ 27.5 µM) and 27.9 µg/mL (≈ 82.5 µM).
In the case of `O=[N+]([O-])c1cnc(/C=C/c2ccc(Br)cc2)n1CCO`, the 50% inhibitory concentration (IC50) in the data set on Pseudomonas aeruginosa turned out to be 32.2 µg/mL (≈ 95.2 µM); in the data set with Escherichia coli, 119 µg/mL (≈ 353 µM); in the data set with Bacillus thuringiensis, 19.2 µg/mL (≈ 56.8 µM); with Bacillus subtilis, 114 µg/mL (≈ 336 µM).
Turning to `O=[N+]([O-])c1cnc(/C=C/c2ccc(OCc3ccccc3)cc2)n1CCO`, the half-maximal inhibitory concentration (IC50) in data set [1] was found to be 3.4 µM; in the data set with Pseudomonas aeruginosa, 14.5 µg/mL (≈ 39.7 µM); in the data set on Escherichia coli, 34.3 µg/mL (≈ 93.9 µM); in the data set with Bacillus thuringiensis, 9.8 µg/mL (≈ 26.8 µM); in data set [2], 7.9 µM; with Bacillus subtilis, 6.3 µg/mL (≈ 17.2 µM). Moreover, the Activity result in data set [3] and in data set [4] was “Non-toxic” in each case.
`COc1cccc(/C=C/c2ncc([N+](=O)[O-])n2CCO)c1`: the half-inhibitory concentration (IC50) is 46.1 µg/mL (≈ 159 µM) with Pseudomonas aeruginosa, more than 200 µg/mL in the data set on Escherichia coli, 12.1 µg/mL (≈ 41.8 µM) with Bacillus thuringiensis and 26.2 µg/mL (≈ 90.6 µM) in the data set with Bacillus subtilis.
The matching figures for `O=[N+]([O-])c1ccccc1/C=C/c1ncc([N+](=O)[O-])n1CCO`: 12.8 µg/mL (≈ 42.1 µM), 157 µg/mL (≈ 517 µM), 5.8 µg/mL (≈ 19.1 µM) and 11.8 µg/mL (≈ 38.8 µM).
